Assay results from PMC4747818 (Journal of controlled release : official journal of the …, 2016).
Where a SMILES comes first, the peptide text is derived from it. [ ]: non-standard residue; d: D form.

Tests used:
[1] = system: M1 macrophages; assay: Cell viability during binding study; assay type: cell-based, murine; conditions: 20 min on ice, PI staining; up to 50 µM; Fig. 1B
How it was run: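 Bone-marrow cells cultured 7 d in RPMI 1640 with 20% horse serum, 1% antibiotic-antimycotic and 20 ng/mL M-CSF, then activated 2 d with 25 ng/mL IFN-γ plus 100 ng/mL LPS. Cells were plated at 50,000/well and given biotinylated peptide in PBS/1% BSA on ice. After washing they were given streptavidin-FITC for 15 min on ice. Dead cells were scored by PI flow cytometry. Triplicates, three independent experiments.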

[2] = system: M2 macrophages; assay type: cell-based; conditions: 2 h
[3] = system: macrophages; assay: M2pep sequence specificity of macrophage toxicity; assay type: cell-based, murine; conditions: peptides partially dimerized in solution; Fig. S3, linkers Fig. S4

| Compound | macrophage toxicity [3] | also measured |
| --- | --- | --- |
| YEQDPWGVKWWYGGGSKKKBiotin [M2pepBiotin] | – | toxicity to M1 macrophages during binding study [1]: no toxicity to either cell type |
| CC(C)C[C@@H](NC(=O)[C@@H](CCCCN)NC(=O)[C@H](CO)NC(=O)CNC(=O)CNC(=O)CNC(=O)[C@H](Cc1ccc(O)cc1)NC(=O)[C@H](Cc1c[nH]c2ccccc12)NC(=O)[C@H](Cc1c[nH]c2ccccc12)NC(=O)[C@H](CCCCN)NC(=O)[C@@H](NC(=O)CNC(=O)[C@H](Cc1c[nH]c2ccccc12)NC(=O)[C@@H]1CCCN1C(=O)[C@H](CC(=O)O)NC(=O)[C@H](CCC(N)=O)NC(=O)[C@H](CCC(=O)O)NC(=O)[C@@H](N)Cc1ccc(O)cc1)C(C)C)C(=O)N[C@H](C)C(=O)N[C@H](CCCCN)C(=O)N[C@H](CC(C)C)C(=O)N[C@H](C)C(=O)N[C@H](CCCCN)C(=O)N[C@H](CCCCN)C(=O)N[C@H](CC(C)C)C(=O)N[C@H](C)C(=O)N[C@H](CCCCN)C(=O)N[C@H](CC(C)C)C(=O)N[C@H](C)C(=O)N[C@H](CCCCN)C(N)=O [M2pepKLA] (H-YEQDPWGVKWWYGGGS[dK][dL][dA][dK][dL][dA][dK][dK][dL][dA][dK][dL][dA][dK]-NH2) | – | EC50 [2]: 4.29 µM |
| WEDYQWPVYKGWGGGSKKKC [scrambled M2pepKKKC, reference compound] | toxicity was only observed in the M2pepKKKC-treated samples | – |
| YEQDPWGVKWWYGGGSKKKC [M2pepKKKC] | toxicity was only observed in the M2pepKKKC-treated samples | – |
